Test results as given in ChEMBL document CHEMBL4732121, “Imidazo[1,2-a]quinoxalines for melanoma treatment with original mechanism of action” (Eur J Med Chem, 2021).

Key:
A-375 = assay: Antiproliferative activity against human A-375 cells assessed as reduction in cell viability measured after 96 hrs by MTT assay; format: functional, cell-based; details: Homo sapiens, A-375, 96 h
Method in brief: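 A375 cells in RPMI-1640 with 10% heat-inactivated FBS, 2 mM L-glutamine and antibiotics, 37°C, 5% CO₂. Seeded at 5000 cells/well and attached overnight, then exposed to 10⁻⁵–3.2.10⁻⁹ M in 0.15% DMSO/medium for 96 h. MTT at 0.5 mg/ml final for 4 h, formazan dissolved in 10% SDS/0.01 M HCl, OD 570 nm. At least three experiments in triplicate; IC50 from sigmoidal dose–response curves.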

[1] = Inhibition of pig brain tubulin polymerization at 5 uM measured after 45 mins by turbidimetry based spectrophotometric method relative to control; format: tissue-based, Sus scrofa; details: 0.75 h
MeWo = assay: Antiproliferative activity against human MeWo cells assessed as reduction in cell viability measured after 96 hrs by MTT assay; format: functional, cell-based
A2058 = assay: Antiproliferative activity against human A2058 cells assessed as reduction in cell viability measured after 96 hrs by MTT assay; format: functional, cell-based; details: A2058, 96 h
IPC-298 = assay: Antiproliferative activity against human IPC-298 cells assessed as reduction in cell viability measured after 96 hrs by MTT assay; format: functional, cell-based; details: IPC-298, 96 h

SMILES	IC50 (A-375) [nM]	other results
Nc1nccn2c(-c3ccc(O)c(O)c3)cnc12	> 10000	–
Nc1nc2ccccc2n2c(-c3ccc(O)c(O)c3)cnc12	60	–
Oc1ccc(-c2cnc3c(N4CCNCC4)nc4ccccc4n23)cc1O	> 10000	–
CN(C)c1nc2ccccc2n2c(-c3ccc(O)c(O)c3)cnc12	30	–
CNc1nc2ccc(C(F)(F)F)cc2n2c(-c3ccc(OC)c(OC)c3)cnc12	> 10000	–
CNc1nc2ccccc2n2c(Br)cnc12	2350	–
CNc1nc2ccccc2n2c(-c3cccc(OC)c3)cnc12	383	inhibition (INH) [1]: 84%; IC50 (MeWo): 125 nM; IC50 (A2058): 185 nM; IC50 (IPC-298): 469 nM
